Test results as given in ChEMBL document CHEMBL4251608, “Emimycin and its nucleoside derivatives: Synthesis and antiviral activity” (Eur J Med Chem, 2018).
Calls of active or inactive are those of the source. No cut-off for these calls is given here.

Legend:
Human betaherpesvirus 5 [1] = assay: Antiviral activity against HCMV AD169 infected in HEL cells assessed as reduction in virus-induced cytopathic effect after 6 to 7 days; type: functional, organism-based; details: Human betaherpesvirus 5, AD169, HEL
In short: (§1)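 Confluent HEL fibroblasts were inoculated with 100 CCID50 of HCMV. After 2 h adsorption the inoculum was removed and cells were incubated with varying compound concentrations. Viral cytopathicity was recorded 6-7 days post-infection. […] Data are the mean of two independent experiments.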

Human betaherpesvirus 5 [2] = assay: Antiviral activity against HCMV Davis infected in HEL cells assessed as reduction in virus-induced cytopathic effect after 6 to 7 days; type: functional, organism-based; details: Human betaherpesvirus 5, Davis; in short: as §1
Human alphaherpesvirus 1 [3] = assay: Antiviral activity against HSV1 KOS infected in HEL cells assessed as reduction in virus-induced cytopathic effect after 2 to 3 days; type: functional, organism-based; details: Human alphaherpesvirus 1, KOS
In short: (§2)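 Confluent HEL fibroblasts were infected with 100 CCID50 of HSV. After 2 h adsorption the virus was removed and cells were incubated with varying compound concentrations. Virus-induced cytopathicity was scored 2-3 days post-infection. […] Data are the mean of two independent experiments.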

Human alphaherpesvirus 1 [4] = assay: Antiviral activity against acyclovir-resistant HSV1 KOS harboring TK- mutant infected in HEL cells assessed as reduction in virus-induced cytopathic effect after 2 to 3 days; type: functional, organism-based; details: Human alphaherpesvirus 1, KOS; in short: as §2
Human alphaherpesvirus 2 = assay: Antiviral activity against HSV2 strain G infected in HEL cells assessed as reduction in virus-induced cytopathic effect after 2 to 3 days; type: functional, organism-based; details: Human alphaherpesvirus 2, strain G; in short: as §2
[5] = Cytotoxicity against HEL cells assessed as reduction in cell viability after 3 days by coulter counting method; type: cell-based; details: human
In short: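 HEL fibroblasts seeded at 5 x 10^3 cells/well, left to proliferate 24 h, then given medium with varying compound concentrations. After 3 days at 37 °C, cells counted with a Coulter counter.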

[6] = Cytotoxicity against HEL cells assessed as alteration in cell morphology after 3 days by microscopic method; type: cell-based; details: human
In short: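 HEL cells were treated with test compounds. MCC is the minimum concentration causing a microscopically detectable alteration of cell morphology. Data are the mean of two independent experiments.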

Human alphaherpesvirus 3 [7] = assay: Antiviral activity against TK-positive VZV Oka infected in HEL cells assessed as reduction in plaque formation after 5 days; type: functional, organism-based; details: Human alphaherpesvirus 3, strain Oka vaccine, 120 h
Human alphaherpesvirus 3 [8] = assay: Antiviral activity against TK-defecient VZV 07-1 infected in HEL cells assessed as reduction in plaque formation after 5 days; type: functional, organism-based; details: Human alphaherpesvirus 3, 07-1, HEL, 120 h
Influenza A virus = assay: Antiviral activity against Influenza A virus A/Ned/378/05(H1N1) infected in MDCK cells assessed as reduction in virus-induced cytopathic effect by MTS assay; type: functional, organism-based
H3N2 subtype = assay: Antiviral activity against Influenza A virus A/HK/7/87(H3N2) infected in MDCK cells assessed as reduction in virus-induced cytopathic effect by MTS assay; type: functional, organism-based; details: A/Hong Kong/7/1987(H3N2)
Influenza B virus = assay: Antiviral activity against Influenza B virus B/Ned/537/05 infected in MDCK cells assessed as reduction in virus-induced cytopathic effect by MTS assay; type: functional, organism-based; details: B/Ned/537/05, MDCK
[9] = Cytotoxicity against MDCK cells assessed as reduction in cell viability by MTS assay; type: cell-based, Canis lupus familiaris; details: dog
[10] = Cytotoxicity against MDCK cells assessed as alteration in cell morphology by microscopic method; type: cell-based, Canis lupus familiaris; details: dog
In short: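 MDCK cells exposed to compounds (up to 100 µM) and examined microscopically. MCC taken as the minimum concentration causing a detectable alteration of normal cell morphology.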

[11] = system: Respiratory syncytial virus; assay: Antiviral activity against RSV infected in human HeLa cells at 100 uM; type: functional, organism-based
HeLa = assay: Cytotoxicity against human HeLa cells at 100 uM; type: cell-based
Escherichia coli = assay: Antibacterial activity against Escherichia coli; type: functional, organism-based
Enterococcus faecium = assay: Antibacterial activity against Streptococcus faecium; type: functional, organism-based
[12] = Selectivity index, ratio of CC50 for HEL cells to EC50 for TK-positive VZV Oka infected in HEL cells; type: toxicity, cell-based; details: human, read-out: Ratio CC50/EC50
In short: (§3)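 SI = CC50/EC50, with both values from HEL fibroblasts. For the antiviral part, confluent cultures were inoculated with 100 CCID50 (HSV) or 20 PFU (VZV Oka). After 2 h adsorption the inoculum was removed and compounds added. Cytopathicity was scored at 2-3 days (HSV) and plaques at 5 days (VZV). CC50 came from Coulter counting of cell growth after 3 days.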

[13] = Selectivity index, ratio of CC50 for HEL cells to EC50 for HSV1 KOS infected in HEL cells; type: toxicity, cell-based; details: human, read-out: Ratio CC50/EC50; in short: as §3
[14] = Selectivity index, ratio of CC50 for HEL cells to EC50 for HSV2 strain G infected in HEL cells; type: toxicity, cell-based; details: human, read-out: Ratio CC50/EC50; in short: as §3
[15] = Ratio of EC50 for TK-defecient VZV 07-1 infected in HEL cells to EC50 for TK-positive VZV Oka infected in HEL cells; type: functional
In short: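 Confluent HEL fibroblasts were inoculated with 20 PFU of VZV, either TK− strain 07−1 or Oka. After 2 h adsorption the inoculum was removed and compound was added at varying concentrations. […] The ratio is the TK− EC50 over the Oka EC50.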

Human alphaherpesvirus 1 [16] = assay: Ratio of EC50 for acyclovir-resistant HSV1 KOS harboring TK- mutant infected in HEL cells to EC50 for HSV1 KOS infected in HEL cells; type: functional
In short: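 HEL fibroblasts were infected with 100 CCID50 of TK− ACV-resistant HSV-1 KOS or wild-type KOS, with 2 h adsorption, then incubated with varying compound concentrations. Cytopathicity was read at 2-3 days to give EC50 values. The ratio is TK− EC50 divided by wild-type EC50.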

Structure (SMILES) | EC50 (Human betaherpesvirus 5 [1]) [µM] | EC50 (Human betaherpesvirus 5 [2]) [µM] | EC50 (Human alphaherpesvirus 1 [3]) [µM] | EC50 (Human alphaherpesvirus 1 [4]) [µM] | EC50 (Human alphaherpesvirus 2) [µM] | CC50 at 72 h [5] [µM] | EC50 (Human alphaherpesvirus 3 [7]) [µM] | EC50 (Human alphaherpesvirus 3 [8]) [µM] | EC50 (Influenza A virus) [µM] | EC50 (H3N2 subtype) [µM] | EC50 (Influenza B virus) [µM] | CC50 [9] [µM] | MCC [10] [µM] | Activity [11] | Activity (HeLa) | further results
Nc1ccn(C[C@@H](CO)OCP(=O)(O)O)c(=O)n1 [CIDOFOVIR] | 1.04 | 1.58 | 2.81 | 1.56 | 1.97 | > 358 |  |  |  |  |  |  |  |  |  | MCC at 72 h [6]: > 358 µM
O=c1c[n+]([O-])ccn1[C@@H]1C[C@H](O)[C@@H](CO)O1 | > 87 | > 438 | > 438 | > 438 | > 438 | > 438 | 438 | > 438 |  |  |  |  |  |  |  | 
CCc1cn([C@@H]2C[C@H](O)[C@@H](CO)O2)c(=O)c[n+]1[O-] | > 78 | > 78 | 174 | > 390 | 204 | > 390 | 142 | 174 |  |  |  |  |  |  |  | 
O=c1c[n+]([O-])ccn1[C@H]1O[C@H](CO)[C@@H](O)[C@H]1O |  |  |  |  |  |  |  |  | > 100 | > 100 | > 100 | > 100 | > 100 | inactive | Non-Toxic | 
O=c1c[n+]([O-])ccn1[C@H]1C[C@H](O)[C@@H](CO)O1 | > 438 | > 438 | > 438 | > 438 | > 438 | > 438 | > 438 | > 438 |  |  |  |  |  |  |  | 
O=c1c[n+]([O-])cc[nH]1 |  |  |  |  |  |  |  |  | > 100 | > 100 | > 100 | > 100 | > 100 | inactive | Non-Toxic | EC50 (Escherichia coli): 10 µM; EC50 (Enterococcus faecium): 8 µM
Cc1cn([C@H]2O[C@H](CO)[C@@H](O)[C@H]2O)c(=O)c[n+]1[O-] |  |  |  |  |  |  |  |  | > 100 | > 100 | > 100 | > 100 | > 100 | inactive | Non-Toxic | 
O=c1[nH]c(=O)n([C@H]2C[C@H](O)[C@@H](CO)O2)cc1/C=C/Br [BRIVUDINE] |  |  | 0.068 | 20.1 |  | > 300 | 0.035 | 6.66 |  |  |  |  |  |  |  | MCC at 72 h [6]: > 300 µM
Cc1cn([C@@H]2O[C@H](CO)[C@@H](O)[C@H]2O)c(=O)c[n+]1[O-] |  |  |  |  |  |  |  |  | > 100 | > 100 | > 100 | > 100 | > 100 | inactive | Non-Toxic | 
Cc1c[nH]c(=O)c[n+]1[O-] |  |  |  |  |  |  |  |  | > 100 | > 100 | > 100 | > 100 | > 100 | inactive | Non-Toxic | 
CCc1cn([C@H]2C[C@H](O)[C@@H](CO)O2)c(=O)c[n+]1[O-] | > 78 | > 78 | 8.55 | > 390 | 145 | > 390 | 7.77 | 138 |  |  |  |  |  |  |  | 
O=c1c[n+]([O-])ccn1[C@@H]1O[C@H](CO)[C@@H](O)[C@H]1O |  |  |  |  |  |  |  |  | > 100 | > 100 | > 100 | > 100 | > 100 | inactive | Non-Toxic | 
Nc1nc2c(ncn2COCCO)c(=O)[nH]1 [ACYCLOVIR] |  |  | 0.38 | 88.8 |  | > 444 |  |  |  |  |  |  |  |  |  | MCC at 72 h [6]: > 444 µM
CCc1cn([C@@H]2O[C@H](CO)[C@@H](O)[C@H]2O)c(=O)c[n+]1[O-] |  |  |  |  |  |  |  |  | > 100 | > 100 | > 100 | > 100 | > 100 | inactive | Non-Toxic | 
Cc1cn([C@H]2C[C@H](O)[C@@H](CO)O2)c(=O)c[n+]1[O-] | > 412 | > 412 | 1.79 | 59.4 | 17.5 | > 412 | 0.99 | 6.91 |  |  |  |  |  |  |  | MCC at 72 h [6]: 169 µM; selectivity ratio [12]: > 416; selectivity ratio [13]: 230; selectivity ratio [14]: 24; Ratio EC50 [15]: 7; Ratio EC50 (Human alphaherpesvirus 1 [16]): 30
Cc1cn([C@@H]2C[C@H](O)[C@@H](CO)O2)c(=O)c[n+]1[O-] | > 82 | > 412 | > 412 | > 412 | > 412 | > 412 | 328 | > 412 |  |  |  |  |  |  |  | 
CCc1cn([C@H]2O[C@H](CO)[C@@H](O)[C@H]2O)c(=O)c[n+]1[O-] |  |  |  |  |  |  |  |  | > 100 | > 100 | > 100 | > 100 | > 100 | inactive | Non-Toxic | 
CCc1c[nH]c(=O)c[n+]1[O-] |  |  |  |  |  |  |  |  | > 100 | > 100 | > 100 | > 100 | > 100 | inactive | Non-Toxic | 
